Experimental data reported in ChEMBL document CHEMBL3272140, “Structure and antitumor activity relationship of 2-arylidene-4-cyclopentene-1, 3-diones and 2-arylideneindan-1, 3-diones” (J Med Chem, 1976).

Key:
[1] = test system: Sarcoma-180; test: Antitumor activity against mouse ascites Sarcoma 180 cells allografted in ddN mouse assessed as percentage of total packed cell volume ratio at 100 mg/kg/day for 5 days administered 24 hrs after tumor inoculation measured 7th day after tumor inoculation; format: functional
Summary of the method: (§1)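 Compound given by injection once daily for 5 days, beginning 24 h after S-180 tumor inoculation. Antitumor activity was scored from the total packed cell volume ratio (TPCV %) on day 7 after inoculation.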

[2] = test system: Sarcoma-180; test: Antitumor activity against mouse ascites Sarcoma 180 cells allografted in ddN mouse assessed as percentage of total packed cell volume ratio at 3 mg/kg/day for 5 days administered 24 hrs after tumor inoculation measured 7th day after tumor inoculation; format: functional; summary of the method: as §1
[3] = test system: Sarcoma-180; test: Antitumor activity against mouse ascites Sarcoma 180 cells allografted in ddN mouse assessed as percentage of total packed cell volume ratio at 10 mg/kg/day for 5 days administered 24 hrs after tumor inoculation measured 7th day after tumor inoculation; format: functional; summary of the method: as §1
[4] = test system: Mus musculus; test: Toxicity in mouse ascites sarcoma 180 cells allografted ddN mouse at 3 mg/kg/day for 5 days administered 24 hrs after tumor inoculation measured 7th day after tumor inoculation; format: organism-based; conditions: in vivo

| Structure (SMILES) | Activity [1] [%] | other results |
| --- | --- | --- |
| COc1cc(/C=C2\CCC(C)/C(=C\c3ccc(O)c(OC)c3)C2=O)ccc1O (stereo not given) | 66 |  |
| COc1cc(C=C2C(=O)C=CC2=O)ccc1O |  | Activity [2]: 0% |
| COc1cc(C=C2C(=O)c3ccccc3C2=O)cc(OC)c1OCc1ccccc1 | 66 |  |
| COc1cc(/C=C2\CCC(C)/C(=C\c3ccc(OCc4ccccc4)c(OC)c3)C2=O)ccc1OCc1ccccc1 (stereo not given) | 66 |  |
| COc1cc(/C=C2\CC/C(=C\c3cc(OC)c(O)c(OC)c3)C2=O)cc(OC)c1O | 66 |  |
| COc1ccc(C=C2C(=O)c3ccccc3C2=O)cc1OC | 41 |  |
| COc1cc(/C=C2\CC(C)C/C(=C\c3cc(OC)c(O)c(OC)c3)C2=O)cc(OC)c1O (stereo not given) | 66 |  |
| O=C1C(=Cc2ccc(O)cc2)C(=O)c2ccccc21 | 66 |  |
| COc1cc(C=C2C(=O)C=CC2=O)cc(OC)c1OC |  | Activity [3]: 0% |
| COc1cc(/C=C2\CCC(C)/C(=C\c3cc(OC)c(OCc4ccccc4)c(OC)c3)C2=O)cc(OC)c1OCc1ccccc1 (stereo not given) | 66 |  |
| COc1cc(C=C2C(=O)C=CC2=O)cc(OC)c1O |  | Activity [3]: 0% |
| COc1cc(/C=C2\CC(C)C/C(=C\c3ccc(O)c(OC)c3)C2=O)ccc1O (stereo not given) | 66 |  |
| COc1cc(/C=C2\CC(C)C/C(=C\c3cc(OC)c(OCc4ccccc4)c(OC)c3)C2=O)cc(OC)c1OCc1ccccc1 (stereo not given) | 66 |  |
| COc1cc(/C=C2\CCC/C(=C\c3cc(OC)c(OCc4ccccc4)c(OC)c3)C2=O)cc(OC)c1OCc1ccccc1 | 66 |  |
| COc1cc(/C=C2\CCC/C(=C\c3ccc(O)c(OC)c3)C2=O)ccc1O [CYCLOVALONE] | 66 |  |
| COc1cc(/C=C2\CCC/C(=C\c3cc(OC)c(O)c(OC)c3)C2=O)cc(OC)c1O | 66 |  |
| O=C1C(=C/C=C/c2ccccc2)C(=O)c2ccccc21 | 66 |  |
| COc1cc(/C=C2\CC(C)C/C(=C\c3ccc(OCc4ccccc4)c(OC)c3)C2=O)ccc1OCc1ccccc1 (stereo not given) | 66 |  |
| COc1cc(/C=C2\CC/C(=C\c3ccc(O)c(OC)c3)C2=O)ccc1O | 66 |  |
| COc1ccc(C=C2C(=O)C=CC2=O)cc1OC |  | Activity [3]: 0% |

| Structure (SMILES) | Activity [1] [%] | other results |
| --- | --- | --- |
| COc1cc(/C=C/C=C2C(=O)c3ccccc3C2=O)ccc1O | 66 |  |
| COc1ccc(C=C2C(=O)C=CC2=O)cc1O |  | Activity [3]: 0% |
| O=C1C=CC(=O)C1=C/C=C/c1ccccc1 |  | Activity [3]: 0% |
| COc1cc(C=C2C(=O)c3ccccc3C2=O)cc(OC)c1OC | 41 |  |
| COc1cc(C=C2C(=O)c3ccccc3C2=O)ccc1OCc1ccccc1 | 66 |  |
| COc1cc(/C=C2\CC/C(=C\c3ccc(OCc4ccccc4)c(OC)c3)C2=O)ccc1OCc1ccccc1 | 66 |  |
| O=C1CC(=O)c2ccccc21 | 11 |  |
| COc1ccc(C=C2C(=O)C=CC2=O)cc1 |  | Activity [3]: 0% |
| O=C1C=CC(=O)C1 |  | Activity [4]: Toxic |
| COc1cc(C=C2C(=O)C=CC2=O)ccc1OCc1ccccc1 |  | Activity [3]: 11% |
| COc1ccc(C=C2C(=O)c3ccccc3C2=O)cc1 | 66 |  |
| COc1cc(/C=C2\CC/C(=C\c3cc(OC)c(OCc4ccccc4)c(OC)c3)C2=O)cc(OC)c1OCc1ccccc1 | 66 |  |
| COc1ccc(C=C2C(=O)c3ccccc3C2=O)cc1O | 41 |  |
| COc1cc(C=C2C(=O)c3ccccc3C2=O)ccc1O | 0 |  |
| COc1cc(C=C2C(=O)c3ccccc3C2=O)cc(OC)c1O | 11 |  |
| COc1cc(C=C2C(=O)C=CC2=O)cc(OC)c1OCc1ccccc1 |  | Activity [3]: 11% |
| COc1cc(/C=C2\CCC/C(=C\c3ccc(OCc4ccccc4)c(OC)c3)C2=O)ccc1OCc1ccccc1 | 66 |  |
| COc1cc(/C=C2\CCC(C)/C(=C\c3cc(OC)c(OC)c(OC)c3)C2=O)cc(OC)c1OC (stereo not given) | 66 |  |
| O=C1C=CC(=O)C1=Cc1ccc(O)cc1 |  | Activity [3]: 0% |
| COc1cc(/C=C2\CCC(C)/C(=C\c3cc(OC)c(O)c(OC)c3)C2=O)cc(OC)c1O (stereo not given) | 66 |  |
